Test results from ChEMBL document CHEMBL1649139, “A novel gene, erm(41), confers inducible macrolide resistance to clinical isolates of Mycobacterium abscessus but is absent from Mycobacterium chelonae” (2009).
Values after ≈ are worked out from the molar mass of the structure shown.

How the values were obtained:
Format in all cases: functional
[1] = tested on: Mycobacteroides abscessus; assay: Antimicrobial activity against Mycobacterium abscessus isolate MC1028 at day 9 by broth microdilution method; details: isolate MC1028, 216 h
How it was run: (§1)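 Clarithromycin MIC by CLSI-conforming broth microdilution. Before testing, cultures were preincubated for 3 days, either in medium alone or in clarithromycin or erythromycin (tested range 0.01–1 μg/ml). Preincubation ran for at least two generations, judged by turbidity increase. Plates were read on day 3 and on extended incubation at days 5 to 14.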

[2] = tested on: Mycobacteroides abscessus; assay: Antimicrobial activity against Mycobacterium abscessus isolate MC958 at day 3 preincubated with 0.1 ug/ml for 3 days by broth microdilution method
How it was run: (§2)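 To test inducible resistance, cultures were preincubated for 3 days in clarithromycin or erythromycin, within 0.01–1 μg/ml. The period was set so cultures passed at least two generations, judged by turbidity increase. Clarithromycin MIC was then determined by CLSI-conforming broth microdilution and read on the stated day, from day 3 up to 14.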

[3] = tested on: Mycobacteroides abscessus; assay: Antimicrobial activity against Mycobacterium abscessus isolate MC720 at day 3 preincubated with 0.1 ug/ml for 3 days by broth microdilution method
How it was run: (§3)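 Clarithromycin MIC by broth microdilution following CLSI guidelines. Before testing, organisms were preincubated for 3 days in medium alone or in clarithromycin or erythromycin (0.01–1 μg/ml), long enough for at least two generations judged by turbidity increase. MICs were read on day 3 and again on extended incubation out to day 14.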

[4] = tested on: Mycobacteroides abscessus; assay: Antimicrobial activity against Mycobacterium abscessus isolate MC1082 at day 7 by broth microdilution method; details: isolate MC1082, 168 h; how it was run: as §1
[5] = tested on: Mycobacteroides abscessus; assay: Antimicrobial activity against Mycobacterium abscessus isolate MC723 at day 9 preincubated with 0.1 ug/ml erythromycin for 3 days by broth microdilution method; how it was run: as §3
[6] = tested on: Mycobacteroides abscessus; assay: Antimicrobial activity against Mycobacterium abscessus isolate MC958 at day 3 preincubated with 0.1 ug/ml erythromycin for 3 days by broth microdilution method; how it was run: as §2
[7] = tested on: Mycobacteroides abscessus; assay: Antimicrobial activity against Mycobacterium abscessus isolate MC1028 at day 14 preincubated with 0.1 ug/ml for 3 days by broth microdilution method; how it was run: as §1
[8] = tested on: Mycobacteroides abscessus; assay: Antimicrobial activity against Mycobacterium abscessus isolate MC723 at day 5 by broth microdilution method; details: isolate MC723, 120 h; how it was run: as §3
[9] = tested on: Mycobacteroides abscessus; assay: Antimicrobial activity against Mycobacterium abscessus isolate MC720 at day 9 preincubated with 0.1 ug/ml erythromycin for 3 days by broth microdilution method; how it was run: as §3
[10] = tested on: Mycobacteroides abscessus; assay: Antimicrobial activity against Mycobacterium abscessus isolate MC879 at day 3 preincubated with 0.1 ug/ml for 3 days by broth microdilution method; how it was run: as §2

CC[C@H]1OC(=O)[C@H](C)[C@@H](O[C@H]2C[C@@](C)(OC)[C@@H](O)[C@H](C)O2)[C@H](C)[C@@H](O[C@@H]2O[C@H](C)C[C@H](N(C)C)[C@H]2O)[C@](C)(OC)C[C@@H](C)C(=O)[C@H](C)[C@@H](O)[C@]1(C)O [CLARITHROMYCIN]
MIC [1]: ≤ 0.5 µg/mL
MIC [2]: ≤ 0.5 µg/mL
MIC [3]: ≤ 0.5 µg/mL
MIC [4]: ≤ 0.5 µg/mL
MIC [5]: > 32 µg/mL
MIC [6]: ≤ 0.5 µg/mL
MIC [7]: ≤ 0.5 µg/mL
MIC [8]: 1 µg/mL (≈ 1.34 µM)
MIC [9]: > 32 µg/mL
MIC [10]: ≤ 0.5 µg/mL
